Our source for the CC50 values is ChEMBL document CHEMBL4043244, “Diverse amide analogs of sulindac for cancer treatment and prevention” (Bioorg Med Chem Lett, 2017).

What is called CC50 is the concentration that lowers cell viability or growth by half. A low value points to harm at low concentration.

Structures are written as SMILES. Where only a bound is given, the exact number is not on record here.

What all share (format): functional
One assay deals with MDA-MB-231. Put plainly: Growth inhibition of human MDA-MB-231 cells after 72 hrs by CellTiter-Glo reagent based assay. Conditions: MDA-MB-231, 72 h. Put shortly: (§1)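 Cancer cell lines (PC3 prostate, HT29 colorectal carcinoma, MDA-MB-231 breast) were screened by quantitative high-throughput screening in whole cells, and CC50 values were derived.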
On the technique in general: Cellular ATP, detected with luciferase, serves as a proxy for viable cell number.

The subject of another assay is HT-29. Put plainly: Growth inhibition of human HT-29 cells after 72 hrs by CellTiter-Glo reagent based assay. Particulars: HT-29, 72 h. Put shortly:
as §1

The next assay concerns PC-3. Kind of assay: Growth inhibition of human PC3 cells after 72 hrs by CellTiter-Glo reagent based assay. Particulars: PC-3, 72 h. Summed up:
as §1

Regarding `COc1cc(/C=C2/C(C)=C(CC(=O)NCCN(C)C)c3cc(F)ccc32)cc(OC)c1OC`, the CC50 came to 15.1 µM with MDA-MB-231, 6.22 µM in the assay with HT-29 and 18.3 µM with PC-3.

Regarding `COc1cc(/C=C2/C(C)=C(CC(=O)NCCN3CCCC3)c3cc(F)ccc32)cc(OC)c1OC`, the CC50 came out at 41.1 µM with MDA-MB-231, 13.4 µM with HT-29 and 46.5 µM with PC-3.

As for `COc1cc(/C=C2/C(C)=C(CC(=O)N3CCC[C@H]3CN3CCCC3)c3cc(F)ccc32)cc(OC)c1OC`, the values for the half-maximal cytotoxic concentration (CC50) with MDA-MB-231, with HT-29 and with PC-3 were 11.1 µM, 4.22 µM and 12.3 µM, respectively.

On to `CSc1ccc(/C=C2/C(C)=C(CC(=O)NCc3ccc(N(C)C)cc3)c3cc(F)ccc32)cc1`, for which the CC50 in the assay with MDA-MB-231, in the assay with HT-29 and with PC-3 was greater than 50 µM each time.

As for `CCN1CCC[C@H]1CNC(=O)CC1=C(C)/C(=C/c2nc3ccccc3s2)c2ccc(F)cc21`, the CC50 with MDA-MB-231 worked out at 5.58 µM; in the assay on HT-29 it was 1.66 µM; in the assay on PC-3, 7.72 µM.

For the compound `CC1=C(CC(=O)N(CCCNC(C)C)C(C)C)c2cc(F)ccc2/C1=C\c1ccc([S+](C)[O-])cc1` (stereo not given), the CC50 was greater than 50 µM in the assay on MDA-MB-231, 16.3 µM with HT-29 and 48.3 µM in the assay with PC-3.

On to `CCN(CC)CCNC(=O)CC1=C(C)/C(=C/c2nc3ccccc3s2)c2ccc(F)cc21`, for which the CC50 in the assay with MDA-MB-231 was determined as 3.54 µM; in the assay on HT-29 it was 1.12 µM; with PC-3, 4.48 µM.

On to `CCN(CC)CCNC(=O)CC1=C(C)/C(=C/c2cc(OC)c(OC)c(OC)c2)c2ccc(F)cc21`, for which the CC50 in the assay on MDA-MB-231 stood at 12.3 µM; in the assay on HT-29, 5.42 µM; with PC-3 it was 13.9 µM.

As to `CC1=C(CC(=O)NCCN(C)C)c2cc(F)ccc2/C1=C\c1nc2ccccc2s1`, the 50% cytotoxic concentration (CC50) is 3.63 µM in the assay on MDA-MB-231, 1.57 µM in the assay on HT-29 and 4.88 µM with PC-3.

On to `COc1cc(/C=C2/C(C)=C(CC(=O)NCCN3CCCCC3)c3cc(F)ccc32)cc(OC)c1OC`, for which the cytotoxic concentration (CC50) is 10.4 µM in the assay with MDA-MB-231, 4.18 µM in the assay on HT-29 and 9.62 µM in the assay on PC-3.

Consider `COc1cc(/C=C2/C(C)=C(CC(=O)N(C)CCN(C)C)c3cc(F)ccc32)cc(OC)c1OC`, for which the CC50 in the assay on MDA-MB-231 is 10.8 µM; in the assay on HT-29, 4.68 µM; in the assay on PC-3, 11.4 µM.

As to `CCNCCN(CC)C(=O)CC1=C(C)/C(=C/c2ccc([S+](C)[O-])cc2)c2ccc(F)cc21` (stereo not given), the CC50 in the assay on MDA-MB-231 was greater than 50 µM; in the assay on HT-29, 18.2 µM; in the assay on PC-3, greater than 50 µM.

As to `CSc1ccc(/C=C2/C(C)=C(CC(=O)Nc3ccc(N(C)C)cc3)c3cc(F)ccc32)cc1`, the CC50 with MDA-MB-231 was 30.6 µM; in the assay on HT-29 it was greater than 50 µM; with PC-3 it was greater than 50 µM.

As to `CCNCCCN(CC)C(=O)CC1=C(C)/C(=C/c2ccc([S+](C)[O-])cc2)c2ccc(F)cc21` (stereo not given), the CC50 is greater than 50 µM in the assay with MDA-MB-231, 17.5 µM with HT-29 and greater than 50 µM with PC-3.

Turning to `CC1=C(CC(=O)N2CCC[C@H]2CN2CCCC2)c2cc(F)ccc2/C1=C\c1nc2ccccc2s1`, the figures for the half-maximal cytotoxic concentration (CC50) with MDA-MB-231, with HT-29 and in the assay on PC-3 were 3.61 µM, 1.58 µM and 4.25 µM, respectively.

Turning to `CC1=C(CC(=O)NCCN2CCCC2)c2cc(F)ccc2/C1=C\c1ccncc1`, the figures for the cytotoxic concentration (CC50) in the assay with MDA-MB-231, with HT-29 and with PC-3 were 7.19 µM, 2.68 µM and 10.2 µM, respectively.

With `CNCCN(C)C(=O)CC1=C(C)/C(=C/c2cc(OC)c(OC)c(OC)c2)c2ccc(F)cc21`, the CC50 with MDA-MB-231 was 17 µM; in the assay on HT-29 it was 8.05 µM; with PC-3, 23.1 µM.

For `COc1cc(/C=C2/C(C)=C(CC(=O)NCCCN(C)C)c3cc(F)ccc32)cc(OC)c1OC`, the results for the CC50 in the assay on MDA-MB-231, in the assay on HT-29 and with PC-3 were 10.8 µM, 6.08 µM and 13 µM, respectively.

For the compound `CNCCCN(C)C(=O)CC1=C(C)/C(=C/c2ccc([S+](C)[O-])cc2)c2ccc(F)cc21` (stereo not given), the CC50 with MDA-MB-231, in the assay on HT-29 and in the assay with PC-3 was greater than 50 µM in each case.

Regarding `CSc1ccc(/C=C2/C(C)=C(CC(=O)NCc3ccncc3)c3cc(F)ccc32)cc1`, the CC50 was 6.46 µM with MDA-MB-231, 4.88 µM with HT-29 and 5.83 µM with PC-3.
